Reference: ChEMBL document CHEMBL1138863, “Synthesis, in vitro antiviral evaluation, and stability studies of novel alpha-borano-nucleotide analogues of 9-[2-(phosphonomethoxy)ethyl]adenine and (R)-9-[2-(phosphonomethoxy)propyl]adenine” (J Med Chem, 2006)

How the values were obtained:
[1] = Stability in pH 11.5 buffer at 37 degC after 72 hrs; assay type: physicochemical; settings: pH 11.5, 72 h
In short: (§1)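 Compound at 0.1 mM final in buffer (pH 1.2, 5.2, 7.4, 8.1, 9.0 or 11.5) at 37 °C up to 72 h; aliquots frozen at -80 °C, analysed by reverse-phase HPLC (TEAB/acetonitrile gradient, 260 nm); "stable" = less than 5% decomposition after 72 h.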

[2] = system: Human alphaherpesvirus 2; assay: Antiviral activity against HSV2 in HEL cells; assay type: functional, organism-based; settings: Human alphaherpesvirus 2, HEL
[3] = system: Coxsackievirus B4; assay: Antiviral activity against Coxsackie B4 virus in HeLa cells; assay type: functional, organism-based; settings: Enterovirus B
[4] = Stability in pH 1.2 buffer at 37 degC after 72 hrs; assay type: physicochemical; settings: pH 1.2, 72 h; in short: as §1
[5] = system: Mammalian orthoreovirus 1; assay: Antiviral activity against reovirus 1 in Vero cells; assay type: functional, organism-based; settings: Mammalian orthoreovirus 1, Vero
[6] = system: Human alphaherpesvirus 1; assay: (§2) Antiviral activity against HSV1 KOS in HEL cells; assay type: functional, organism-based; settings: Human alphaherpesvirus 1, KOS
[7] = system: Human immunodeficiency virus 1; assay: Antiviral activity against HIV1 in MAGI-CCR5 cells; assay type: functional, organism-based; settings: Human immunodeficiency virus 1, MAGI-CCR5
[8] = Cytotoxicity against Huh5-2 cells; assay type: cell-based, Huh-5-2; settings: human
In short: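 Parallel Huh-5-2 cultures (7000 cells/well) given five 5-fold compound dilutions from 100 µM without G418; proliferation measured 3 days after addition by MTS bioreduction to formazan, read in a plate reader.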

[9] = Stability in pH 8.1 buffer at 37 degC after 72 hrs; assay type: physicochemical; settings: pH 8.1, 72 h; in short: as §1
[10] = Cytotoxicity against HEL cells; assay type: cell-based; settings: human
[11] = Cytotoxicity against HeLa cells; assay type: cell-based; settings: human
[12] = Stability in culture medium (RPMI+FBS); assay type: physicochemical; settings: bovine
In short: (§3)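 Compound diluted to 0.1 mM final in RPMI 1640 or culture medium (RPMI 1640 + 10% heat-inactivated FCS), incubated 37 °C; aliquots frozen at -80 °C and analysed by on-line cleaning HPLC (C18, TEAB/acetonitrile gradient, 260 nm); half-lives calculated.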

[13] = system: Human alphaherpesvirus 1; assay: as §2; assay type: functional, organism-based; settings: Human alphaherpesvirus 1, KOS; remark: listed apart in the source
[14] = Cytotoxicity against MAGI-CCR5 cells; assay type: cell-based; settings: human
In short: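 MAGI-CCR5 cells (10^4 cells/well) were exposed to 0-400 µM compound, 4 h before mock/HIV-1 spinoculation and then throughout a 2-day culture. CC50 is the concentration inhibiting cell proliferation by 50%.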

[15] = system: Vaccinia virus; assay: Antiviral activity against vaccinia virus in HEL cells; assay type: functional, organism-based; settings: Orthopoxvirus vaccinia
[16] = system: Vesicular stomatitis virus; assay: Antiviral activity against vesicular somatitis virus in HEL cells; assay type: functional, organism-based
[17] = Stability in pH 9.0 buffer at 37 degC after 72 hrs; assay type: physicochemical; settings: pH 9, 72 h; in short: as §1
[18] = Stability in pH 7.4 buffer at 37 degC after 72 hrs; assay type: physicochemical; settings: pH 7.4, 72 h; in short: as §1
[19] = system: Respiratory syncytial virus; assay: Antiviral activity against RSV in HeLa cells; assay type: functional, organism-based; settings: human respiratory syncytial virus
[20] = Stability in CEM-SS cell extracts; assay type: physicochemical, cell-based; settings: human
In short: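 CEM-SS cells were washed in PBS, resuspended at 30 × 10^6 cells/mL in 10 mM Tris-HCl, 140 mM KCl (pH 7.4), sonicated and cleared at 10 000g. The supernatant (soluble protein 3 mg/mL) was spiked to a final 0.1 mM compound and incubated at 37 °C. Samples were drawn over time, frozen at -80 °C, and analysed by on-line cleaning reverse-phase HPLC (TEAB gradient, 260 nm). Half-life was calculated.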

[21] = Cytotoxicity against Vero cells; assay type: cell-based; settings: chlorocebus sabaeus
[22] = Stability in pH 5.2 buffer at 37 degC after 72 hrs; assay type: physicochemical; settings: pH 5.2, 72 h; in short: as §1
[23] = system: Hepatitis C virus; assay: Antiviral activity against HCV in Huh5-2 cells by subgenomic replicon assay; assay type: functional, organism-based, Hepacivirus hominis; settings: Huh-5-2
In short: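 Huh-5-2 cells bearing HCV genotype 1b subgenomic replicon I389luc-ubi-neo/NS3-3'/5.1, seeded 7000 cells/well, adhered 24 h, then five 5-fold dilutions from 100 µM in medium lacking G418 for 72 h at 37 °C, 5% CO2. Interferon alfa 2a (500 IU) positive control. Firefly luciferase read as % of untreated cultures; EC50 calculated.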

[24] = system: Sindbis virus; assay: Antiviral activity against Sindbis virus in Vero cells; assay type: functional, organism-based
[25] = Stability in RPMI-1640 medium; assay type: ADME; in short: as §3
[26] = system: Punta Toro virus; assay: Antiviral activity against Punta Toro virus in Vero cells; assay type: functional, organism-based
[27] = system: Human respirovirus 3; assay: Antiviral activity against para influenza 3 virus in Vero cells; assay type: functional, organism-based; settings: Human respirovirus 3, Vero

Row | SMILES | Stability [1] | EC50 [2] | EC50 [3] | Stability [4] | EC50 [5] | EC50 [6] | EC50 [7] | Stability [9] | CC50 [10] | CC50 [11] | half-life [12] | EC50 [13] | CC50 [14] | EC50 [15] | EC50 [16] | Stability [17] | EC50 [19] | CC50 [21] | EC50 [24] | EC50 [26] | also measured
1 | Nc1ncnc2c1ncn2CCOC[PH](=O)O | Stable | 120 µM | > 200 µM | Stable | > 200 µM | 120 µM | > 400 µM | Stable | > 200 µM | > 200 µM | > 72 h | > 200 µM | > 400 µM | > 200 µM | > 200 µM | Stable | > 200 µM | > 200 µM | > 200 µM | > 200 µM | CC50 [8]: > 200 µM; Stability [18]: Stable; half-life [20]: > 72 h; Stability [22]: Stable; EC50 [23]: > 33 µM; half-life [25]: > 72 h; EC50 [27]: > 200 µM
2 | BP(=O)(O)COCCn1cnc2c(N)ncnc21 | Stable | > 200 µM | > 200 µM | Stable | > 200 µM | > 200 µM | > 400 µM | Stable | > 200 µM | > 200 µM | 5.3 h | > 200 µM | > 400 µM | – | – | Stable | > 200 µM | > 200 µM | > 200 µM | > 200 µM | CC50 [8]: > 200 µM; Stability [18]: Stable; half-life [20]: 48 h; Stability [22]: Stable; EC50 [23]: > 33 µM; half-life [25]: > 72 h
3 | BP(=O)(O)CO[C@H](C)Cn1cnc2c(N)ncnc21 | Stable | > 200 µM | > 200 µM | Stable | > 200 µM | 120 µM | > 400 µM | Stable | > 200 µM | > 200 µM | 1.3 h | > 200 µM | > 400 µM | – | – | Stable | > 200 µM | > 200 µM | > 200 µM | > 200 µM | CC50 [8]: > 200 µM; Stability [18]: Stable; half-life [20]: 24 h; Stability [22]: Stable; EC50 [23]: > 33 µM; half-life [25]: > 72 h
4 | C[C@H](Cn1cnc2c(N)ncnc21)OC[PH](=O)O | Stable | > 200 µM | > 200 µM | Stable | > 200 µM | > 200 µM | > 400 µM | Stable | > 200 µM | > 200 µM | > 72 h | > 200 µM | > 400 µM | > 200 µM | > 200 µM | Stable | > 200 µM | > 200 µM | > 200 µM | > 200 µM | CC50 [8]: > 200 µM; Stability [18]: Stable; Stability [22]: Stable; EC50 [23]: > 33 µM; half-life [25]: > 72 h; EC50 [27]: > 200 µM
5 | Nc1ncnc2c1ncn2C[C@H](O)CO [(S)-DHPA] | – | – | > 500 µM | – | > 500 µM | – | – | – | – | > 500 µM | – | – | – | – | – | – | > 500 µM | > 500 µM | > 500 µM | > 500 µM | EC50 [27]: > 500 µM
6 | Nc1nc2c(ncn2COCCO)c(=O)[nH]1 [ACYCLOVIR] | – | 0.48 µM | – | – | – | 12 µM | – | – | > 500 µM | – | – | 0.48 µM | – | 300 µM | > 500 µM | – | – | – | – | – | –
7 | Nc1ncnc2c1ncn2CCOCP(=O)(O)O [ADEFOVIR] | Stable | – | – | Stable | – | – | 5.04 µM | Stable | – | – | > 72 h | – | > 400 µM | – | – | Stable | – | – | – | – | Stability [18]: Stable; half-life [20]: > 72 h; Stability [22]: Stable; half-life [25]: > 72 h
8 | O=c1[nH]c(=O)n([C@H]2C[C@H](O)[C@@H](CO)O2)cc1/C=C/Br [BRIVUDINE] | – | 300 µM | > 500 µM | – | > 500 µM | 300 µM | – | – | > 500 µM | > 500 µM | – | 0.096 µM | – | 2.4 µM | > 500 µM | – | > 500 µM | > 500 µM | > 500 µM | > 500 µM | EC50 [27]: > 500 µM
9 | Nc1nc2c(ncn2COC(CO)CO)c(=O)[nH]1 [GANCICLOVIR] | – | 0.032 µM | – | – | – | 0.48 µM | – | – | > 100 µM | – | – | 0.019 µM | – | > 100 µM | > 100 µM | – | – | – | – | – | –
10 | NC(=O)c1ncn([C@@H]2O[C@H](CO)[C@@H](O)[C@H]2O)n1 [RIBAVIRIN] | – | > 500 µM | > 500 µM | – | 100 µM | > 500 µM | – | – | > 500 µM | > 500 µM | – | 300 µM | – | 100 µM | > 500 µM | – | 12 µM | > 500 µM | > 500 µM | 100 µM | EC50 [27]: 300 µM
11 | Cc1cn([C@H]2C=C[C@@H](CO)O2)c(=O)[nH]c1=O [STAVUDINE] | – | – | – | – | – | – | 0.062 µM | – | – | – | – | – | > 400 µM | – | – | – | – | – | – | – | –
12 | C[C@H](Cn1cnc2c(N)ncnc21)OCP(=O)(O)O [TENOFOVIR ANHYDROUS] | Stable | – | – | Stable | – | – | 0.35 µM | Stable | – | – | > 72 h | – | > 400 µM | – | – | Stable | – | – | – | – | Stability [18]: Stable; half-life [20]: > 72 h; Stability [22]: Stable; half-life [25]: > 72 h
13 | Cc1cn([C@H]2C[C@H](N=[N+]=[N-])[C@@H](CO)O2)c(=O)[nH]c1=O [ZIDOVUDINE] | – | – | – | – | – | – | 0.025 µM | – | – | – | – | – | > 400 µM | – | – | – | – | – | – | – | –
